Laboratory results from ChEMBL document CHEMBL4689842, “EUbOPEN Chemogenomics Library wave 1” (2021).

Test system: HEK-293T
Assay: Multiplex assay against HEK293T;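 as to Population Tubulin-Different-Phenotype (%): share of the cells with healthy nuclei that show this phenotype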
Assay type: toxicity, cell-based
Conditions: human
How it was run: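 Imaging took place on a CQ1 microscope at 37°C and 5% CO2 once compound had been added to live cells stained at seeding with Hoechst33342, BioTracker Green Microtubule Cytoskeleton Dye, MitoTracker Red and Annexin V Alexa Fluor 680. CellPathfinder machine-learning gating classed cells as Hoechst high-intensity objects or normal cells, classed normal cells as having healthy, pyknosed or fragmented nuclei, and classed pyknosed cells as mitotic or apoptotic. Tubulin, mitochondrial-mass and membrane-permeability phenotypes are per cents of the healthy-nucleus cells.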

[1] = 12 h, 1 µM, compound concentration 1 uM, replicate 1
[2] = 12 h, 1 µM, compound concentration 1 uM, replicate 2
[3] = 12 h, 10 µM, compound concentration 10 uM, replicate 1
[4] = 12 h, 10 µM, compound concentration 10 uM, replicate 2
[5] = 24 h, 1 µM, compound concentration 1 uM, replicate 1
[6] = 24 h, 1 µM, compound concentration 1 uM, replicate 2

Compound: CC(C)[C@H](CO)Nc1nc(Nc2cccc(Cl)c2)c2ncn(C(C)C)c2n1 [PURVALANOLA]
- Population Apoptotic (%) [1]: 48%
- Population Fragmented Nuclei (%) [1]: 8%
- Population Healthy Nuclei (%) [1]: 37%
- Population Hoechst High Intensity Objects (%) [1]: 13%
- Population Membrane Permeable-Phenotype (%) [1]: 5%
- Population Mitochondria Different-Phenotype (%) [1]: 85%
- Population Mitotic Cells (%) [1]: 51%
- Population Normal (%) [1]: 86%
- Population Pyknosed Nuclei (%) [1]: 54%
- Population Tubulin-Different-Phenotype (%) [1]: 53%
- Total Cell Count [1]: 256
- Population Apoptotic (%) [2]: 19%
- Population Fragmented Nuclei (%) [2]: 6%
- Population Healthy Nuclei (%) [2]: 43%
- Population Hoechst High Intensity Objects (%) [2]: 3%
- Population Membrane Permeable-Phenotype (%) [2]: 7%
- Population Mitochondria Different-Phenotype (%) [2]: 33%
- Population Mitotic Cells (%) [2]: 80%
- Population Normal (%) [2]: 96%
- Population Pyknosed Nuclei (%) [2]: 50%
- Population Tubulin-Different-Phenotype (%) [2]: 32%
- Total Cell Count [2]: 201
- Population Apoptotic (%) [3]: 73%
- Population Fragmented Nuclei (%) [3]: 7%
- Population Healthy Nuclei (%) [3]: 27%
- Population Hoechst High Intensity Objects (%) [3]: 12%
- Population Membrane Permeable-Phenotype (%) [3]: 2%
- Population Mitochondria Different-Phenotype (%) [3]: 97%
- Population Mitotic Cells (%) [3]: 26%
- Population Normal (%) [3]: 87%
- Population Pyknosed Nuclei (%) [3]: 64%
- Population Tubulin-Different-Phenotype (%) [3]: 98%
- Total Cell Count [3]: 324
- Population Apoptotic (%) [4]: 53%
- Population Fragmented Nuclei (%) [4]: 6%
- Population Healthy Nuclei (%) [4]: 18%
- Population Hoechst High Intensity Objects (%) [4]: 7%
- Population Membrane Permeable-Phenotype (%) [4]: 5%
- Population Mitochondria Different-Phenotype (%) [4]: 82%
- Population Mitotic Cells (%) [4]: 46%
- Population Normal (%) [4]: 92%
- Population Pyknosed Nuclei (%) [4]: 75%
- Population Tubulin-Different-Phenotype (%) [4]: 97%
- Total Cell Count [4]: 198
- Population Apoptotic (%) [5]: 42%
- Population Fragmented Nuclei (%) [5]: 14%
- Population Healthy Nuclei (%) [5]: 36%
- Population Hoechst High Intensity Objects (%) [5]: 11%
- Population Membrane Permeable-Phenotype (%) [5]: 4%
- Population Mitochondria Different-Phenotype (%) [5]: 75%
- Population Mitotic Cells (%) [5]: 57%
- Population Normal (%) [5]: 88%
- Population Pyknosed Nuclei (%) [5]: 49%
- Population Tubulin-Different-Phenotype (%) [5]: 53%
- Total Cell Count [5]: 295
- Population Apoptotic (%) [6]: 14%
- Population Fragmented Nuclei (%) [6]: 4%
- Population Healthy Nuclei (%) [6]: 63%
- Population Hoechst High Intensity Objects (%) [6]: 3%
- Population Membrane Permeable-Phenotype (%) [6]: 3%
- Population Mitochondria Different-Phenotype (%) [6]: 26%
- Population Mitotic Cells (%) [6]: 85%
- Population Normal (%) [6]: 96%
- Population Pyknosed Nuclei (%) [6]: 31%
- Population Tubulin-Different-Phenotype (%) [6]: 36%
- Total Cell Count [6]: 244
- Population Apoptotic (%) (24 h, 10 µM, compound concentration 10 uM, replicate 1): 75%
